From ChEMBL document CHEMBL2016473, “Synthesis of new opioid derivatives with a propellane skeleton and their pharmacology. Part 2: Propellane derivatives with an amide side chain” (Bioorg Med Chem Lett, 2012)

How the values were obtained:
[1] = biological target: Mu-type opioid receptor (Mus musculus, UniProt P42866); experiment: Displacement of [3H]DAMGO from mu opioid receptor in mouse whole brain without cerebellum
Procedure, shortened: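 Competitive binding against [3H]DAMGO as the mu radioligand, on membranes from mouse whole brain with the cerebellum removed. Run in duplicate, with results reported as Ki.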

[2] = biological target: Kappa-type opioid receptor (Cavia porcellus, UniProt P41144); experiment: Displacement of [3H]U69593 from kappa opioid receptor in guinea pig cerebellum
Chain of Kappa-type opioid receptor (P41144 whole entry): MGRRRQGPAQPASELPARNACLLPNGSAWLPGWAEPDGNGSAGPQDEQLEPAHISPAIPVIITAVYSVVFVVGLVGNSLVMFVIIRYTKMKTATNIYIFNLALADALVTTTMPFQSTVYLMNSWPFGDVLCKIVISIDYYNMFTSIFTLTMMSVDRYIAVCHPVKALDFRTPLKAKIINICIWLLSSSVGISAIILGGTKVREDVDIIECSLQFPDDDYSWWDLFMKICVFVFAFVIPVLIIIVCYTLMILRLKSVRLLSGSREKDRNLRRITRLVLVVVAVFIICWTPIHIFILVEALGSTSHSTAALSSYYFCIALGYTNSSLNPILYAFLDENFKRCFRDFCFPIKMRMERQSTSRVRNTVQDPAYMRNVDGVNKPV
Procedure, shortened: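 Competitive binding against [3H]U-69,593 as the kappa radioligand, on guinea pig cerebellum membranes. Run in duplicate, with results reported as Ki.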

[3] = Selectivity ratio of Ki for mouse mu opioid receptor to Ki for guinea pig kappa opioid receptor
[4] = Selectivity ratio of Ki for mouse delta opioid receptor to Ki for guinea pig kappa opioid receptor
[5] = biological target: Delta-type opioid receptor (Mus musculus, UniProt P32300); experiment: Displacement of [3H]DPDPE from delta opioid receptor in mouse whole brain without cerebellum
Chain of Delta-type opioid receptor (P32300 whole entry, looked up): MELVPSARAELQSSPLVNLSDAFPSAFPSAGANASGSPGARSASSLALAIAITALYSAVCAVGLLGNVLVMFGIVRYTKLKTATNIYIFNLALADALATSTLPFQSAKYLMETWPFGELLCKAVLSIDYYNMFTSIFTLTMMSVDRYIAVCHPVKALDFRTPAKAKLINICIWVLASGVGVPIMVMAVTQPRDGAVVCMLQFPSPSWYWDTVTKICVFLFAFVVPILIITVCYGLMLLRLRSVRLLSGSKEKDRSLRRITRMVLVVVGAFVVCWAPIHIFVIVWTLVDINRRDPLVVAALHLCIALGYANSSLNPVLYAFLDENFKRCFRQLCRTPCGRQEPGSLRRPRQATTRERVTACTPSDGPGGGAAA
Procedure, shortened: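 Competitive binding against [3H]DPDPE as the delta radioligand, on membranes from mouse whole brain with the cerebellum removed. Run in duplicate, with results reported as Ki.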

Chain of Mu-type opioid receptor (P42866 whole entry): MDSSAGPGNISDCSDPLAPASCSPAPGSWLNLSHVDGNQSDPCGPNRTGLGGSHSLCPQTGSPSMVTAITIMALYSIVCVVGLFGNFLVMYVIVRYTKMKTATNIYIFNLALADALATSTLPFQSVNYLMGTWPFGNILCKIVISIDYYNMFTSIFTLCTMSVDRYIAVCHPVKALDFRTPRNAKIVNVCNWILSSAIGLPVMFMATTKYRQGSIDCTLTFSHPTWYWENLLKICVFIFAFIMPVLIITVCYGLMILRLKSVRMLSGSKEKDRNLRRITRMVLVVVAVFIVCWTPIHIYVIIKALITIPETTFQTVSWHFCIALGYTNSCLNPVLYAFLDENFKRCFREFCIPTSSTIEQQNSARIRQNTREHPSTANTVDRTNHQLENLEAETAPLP

## O=C(NCc1ccccc1)C1=CCC23CCN(CC4CC4)CC2(C1)Cc1ccc(O)cc13 (stereo not given)
[1]
  Ki: 0.0339 µM
[2]
  Ki: 0.0727 µM
[3]
  Ratio Ki: 0.47
[4]
  Ratio Ki: 4.1
[5]
  Ki: 0.298 µM

## O=C(Nc1ccccc1)[C@H]1CCC23CCN(CC4CC4)CC2(Cc2ccc(O)cc23)C1 (stereo not given in full)
[1]
  Ki: 0.0808 µM
[2]
  Ki: 0.108 µM
[3]
  Ratio Ki: 0.75
[4]
  Ratio Ki: 1.92
[5]
  Ki: 0.207 µM

## O=C(NCCc1ccccc1)[C@H]1CCC23CCN(CC4CC4)CC2(Cc2ccc(O)cc23)C1 (stereo not given in full)
[1]
  Ki: 0.453 µM
[2]
  Ki: 0.641 µM
[3]
  Ratio Ki: 0.71
[5]
  Ki: > 1 µM

## O=C(Nc1ccccc1)C1=CCC23CCN(CC4CC4)CC2(C1)Cc1ccc(O)cc13 (stereo not given)
[1]
  Ki: 0.0124 µM
[2]
  Ki: 0.0467 µM
[3]
  Ratio Ki: 0.27
[4]
  Ratio Ki: 4.11
[5]
  Ki: 0.192 µM

## O=C(NCc1ccccc1)[C@@H]1CCC23CCN(CC4CC4)CC2(Cc2ccc(O)cc23)C1 (stereo not given in full)
[1]
  Ki: 0.106 µM
[2]
  Ki: 0.0192 µM
[3]
  Ratio Ki: 5.52
[5]
  Ki: > 1 µM

## CN(C(=O)/C=C/c1ccoc1)[C@@H]1CCC23Cc4ccc(O)cc4C2(CCN(CC2CC2)C3)C1 (stereo not given in full)
[1]
  Ki: 0.0122 µM
[2]
  Ki: 0.00343 µM
[3]
  Ratio Ki: 3.56
[4]
  Ratio Ki: 35.3
[5]
  Ki: 0.121 µM

## O=C(NCc1ccccc1)[C@H]1CCC23CCN(CC4CC4)CC2(Cc2ccc(O)cc23)C1 (stereo not given in full)
[1]
  Ki: 0.112 µM
[2]
  Ki: > 1 µM
[5]
  Ki: > 1 µM

## O=C(NCCc1ccccc1)C1=CCC23CCN(CC4CC4)CC2(C1)Cc1ccc(O)cc13 (stereo not given)
[1]
  Ki: 0.0359 µM
[2]
  Ki: 0.253 µM
[3]
  Ratio Ki: 0.14
[4]
  Ratio Ki: 1.63
[5]
  Ki: 0.412 µM

## CN(C(=O)CCc1ccccc1)[C@@H]1CCC23Cc4ccc(O)cc4C2(CCN(CC2CC2)C3)C1 (stereo not given in full)
[1]
  Ki: 0.0319 µM
[2]
  Ki: 0.0164 µM
[3]
  Ratio Ki: 1.95
[4]
  Ratio Ki: 3.98
[5]
  Ki: 0.0652 µM

## CN(C(=O)CCc1ccccc1)[C@H]1CCC23Cc4ccc(O)cc4C2(CCN(CC2CC2)C3)C1 (stereo not given in full)
[1]
  Ki: 0.00123 µM
[2]
  Ki: 0.0071 µM
[3]
  Ratio Ki: 0.17
[4]
  Ratio Ki: 6.24
[5]
  Ki: 0.0443 µM

## O=C(Nc1ccccc1)[C@@H]1CCC23CCN(CC4CC4)CC2(Cc2ccc(O)cc23)C1 (stereo not given in full)
[1]
  Ki: 0.0797 µM
[2]
  Ki: 0.0134 µM
[3]
  Ratio Ki: 5.95
[4]
  Ratio Ki: 21
[5]
  Ki: 0.282 µM

## CN(C(=O)/C=C/c1ccoc1)[C@H]1CCC23Cc4ccc(O)cc4C2(CCN(CC2CC2)C3)C1 (stereo not given in full)
[1]
  Ki: 0.0022 µM
[2]
  Ki: 0.00083 µM
[3]
  Ratio Ki: 2.65
[4]
  Ratio Ki: 42.2
[5]
  Ki: 0.035 µM

## O=C(NCCc1ccccc1)[C@@H]1CCC23CCN(CC4CC4)CC2(Cc2ccc(O)cc23)C1 (stereo not given in full)
[1]
  Ki: 0.0541 µM
[2]
  Ki: 0.169 µM
[3]
  Ratio Ki: 0.32
[5]
  Ki: > 1 µM
